# The list is not random: actives were taken first. Their share in the collection is about 1.7%.
# PP5 inh: inhibitors of human protein phosphatase 5 (PP5); P53041; purified PP5c, OMFP substrate fluorescence; inhibition, % at 6.7 µM; 320,000 compounds, 0.18% hits; AID 1987;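 active = inhibition above the campaign's mean inhibition across all tested compounds plus 3 SD, cut at about 9.5% in these data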;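 also: 0% = DMSO only and 100% = 100 µM cantharidin control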
# ZTA counter: ZTA (EBV) inhibition in EBNA-1 counter-screen; 320,000 compounds, 0.15% hits; P03206; ZTA-DNA binding, fluorescence polarization; inhibition, % at 11 µM; in the data active = inhibition above about 33%
# HCV core dimer: HCV core protein dimerization inhibition. TR-FRET GST/Flag-core106 dimerization, 1536-well. 300,000 compounds, 0.33% hits. inhibition, % at 5 µM;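 active = inhibition above the mean of all tested compounds plus 3 SD, set per screening campaign, cut at about 45% in these data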
#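 test system = GST/Flag-tagged HCV core106 proteins | probe or stimulus = Eu donor and XL665 acceptor anti-tag antibodies | times = compound-protein-antibody incubation 4 h at 22.5 °C | signal = TR-FRET, excitation 340 nm, emission 617 and 671 nm | measure = percent inhibition of core106 dimerization signal | controls = wells lacking GST-core106 and wells with excess unlabelled core106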
# PP1 counter: PP1-alpha (human) inhibition in PP5 counter-screen. 320,000 compounds, 0.9% hits. P62136. inhibition, % at 6.7 µM. purified PP1alpha, OMFP fluorescence. AID 2235;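 active = inhibition above the mean inhibition of all tested compounds plus 3 SD, computed separately for each screening campaign, cut at about 15% in these data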
# Target sequence (P62136 whole entry, looked up): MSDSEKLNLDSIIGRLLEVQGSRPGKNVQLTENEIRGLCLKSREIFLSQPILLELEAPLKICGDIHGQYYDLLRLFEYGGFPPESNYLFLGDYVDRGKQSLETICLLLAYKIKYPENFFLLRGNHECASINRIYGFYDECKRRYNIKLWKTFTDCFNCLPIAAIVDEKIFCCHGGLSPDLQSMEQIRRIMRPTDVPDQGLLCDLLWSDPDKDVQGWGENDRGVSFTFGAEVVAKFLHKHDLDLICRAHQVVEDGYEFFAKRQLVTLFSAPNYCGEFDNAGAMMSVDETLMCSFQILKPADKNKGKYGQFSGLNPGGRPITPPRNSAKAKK
# EBNA-1 inh: blocks EBNA-1 binding to DNA; EBNA-1 DNA binding, fluorescence polarization; inhibition, % at 14.8 µM; 300,000 compounds, 0.34% hits; AID 1950; in the data active = inhibition above about 28%
# Starred values were filed as active, the others as inactive; · = no result given; + = active, no number.
SMILES,PP5 inh,ZTA counter,HCV core dimer,PP1 counter,EBNA-1 inh
Nc1[nH]n2c(=O)cc(-c3ccccc3)nc2c1N=Nc1ccc(S(N)(=O)=O)cc1,3,5,-27,16*,-10
O=S(=O)(c1ccc(Oc2ccccc2)cc1)N1CCOCC1,2,-16,1,-2,-11
N#C/C(=C\c1ccc([N+](=O)[O-])o1)C(=O)Nc1ccc(F)cc1,1,79*,35,3,37*
O=C(CCCN1C(=O)/C(=C/c2ccccc2Cl)SC1=S)Nc1cccnc1,3,-9,-6,17*,10
CCOc1ccccc1OCC(=O)NNC(=O)Cn1cnc2c1c(=O)n(C)c(=O)n2C,-1,4,2,2,-11
CCC(CC)Nc1ccc(C(CC(N)=O)NC(=O)Cc2cccc3ccccc23)cc1[N+](=O)[O-] (stereo not given),2,0,-4,17*,2
C#CCOCCOCCOCCNc1nc(N2CCOCC2)nc(N2CCN(C(=O)CCCCCCCCCCNC(=O)[C@H](CO)n3cc(CCCCCN)nn3)CC2)n1,0,24,-28,4,16
O=C(N/N=C/C(Br)=C/c1ccccc1)c1n[nH]c2c1CCC2,2,1,69*,6,2
Cc1cc(NC(=O)c2cc(-c3ccncc3)nc3c(C)cccc23)no1,2,13,54*,6,-4
COc1cccc(N=Nc2c(=O)[nH]n3c(=O)cc(C)[nH]c23)c1,3,-1,-23,5,-18
Cc1cccc(NC(=O)c2ccccc2OCC(=O)N2CCCC2)c1C,1,-19,-4,1,-6
O=C(Nc1ccc(-c2nc3ccccc3s2)cc1)C1=COCCO1,-1,1,0,4,43*
CC(C)[C@H](NC(=O)OCc1ccccc1)C(=O)OCC(=O)NCCc1ccccc1,2,-5,-2,2,-7
O=C1c2c(O)ccc(O)c2C(=O)c2c(NCCNCCO)ccc(NCCNCCO)c21,3,+,-18,21*,110*
CC(C)C(=O)NC(c1cccc([N+](=O)[O-])c1)c1ccc2cccnc2c1O (stereo not given),2,12,-16,17*,-7
COc1ccc([C@H]2CC(=O)C=C(c3cc(OC)ccc3OC)C2)cc1,2,-1,·,-1,·
COc1ccccc1Nc1ncc(-c2cccs2)s1,2,9,50*,-2,-2
O=C(NN1CCOCC1)c1ccccc1,1,-15,-6,-5,1
Cc1c(C#N)c(N)nc2c3c(sc12)NC(=O)CC3c1ccc(F)cc1 (stereo not given),3,10,11,1,-13
COc1cccc(NC(=O)CCCn2c(=S)[nH]c3ccccc3c2=O)c1,1,-6,-1,-3,0
Clc1ccc(CSc2nnc(-c3cccnc3)n2Cc2ccco2)c(Cl)c1,3,7,48*,2,-17
COc1ccc(NC(=O)Cn2nnc(C(=O)NCc3ccc4c(c3)OCO4)c2N)c(OC)c1,3,-3,0,-1,-3
COCCn1c(SCc2nc3scc(-c4ccc(Cl)cc4)c3c(=O)[nH]2)nnc1-c1cccc(C)c1,3,-7,26,16*,-4
CCCc1cc(=O)n2[nH]c(-c3ccc(Cl)cc3)cc2n1,0,-1,3,-2,-7
COc1ccccc1NC(=S)N(CCc1nc2cc(C)c(C)cc2[nH]1)Cc1cccnc1,4,-10,-1,0,-1
SMILES,PP5 inh,ZTA counter,HCV core dimer,PP1 counter,EBNA-1 inh
CC(=O)C1=C(O)C(=O)N(c2ccc(Br)cc2)C1c1cccc(F)c1 (stereo not given),2,2,1,16*,7
CCc1cc(C(=O)N=Nc2c(O)[nH]c3ccc([N+](=O)[O-])cc23)c2ccccc2n1,1,-4,58*,16*,8
COc1ccccc1CNC(=O)[C@H](NC(=O)C1CCN(C(=O)[C@@H](N)CCSC)CC1)C(C)C,1,9,0,-3,2
CCOC(=O)CCCN1CC(O)=C(c2nc(-c3ccc(Cl)cc3)cs2)C1=N,5,-1,6,17*,-5
Cc1ccccc1C(=O)/C=C1/SCC(=O)N1C,1,16,4,-1,9
C#CCOCCOCCOCCNc1nc(N2CCN(C(=O)CCCCCCCCCCNC(=O)[C@H](CO)n3cc(CCCSC)nn3)CC2)nc(N2CCN(C(=O)CCCCCCCCCCNC(=O)[C@H](CCCCN)n3cc(C[C@@H](C)CC)nn3)CC2)n1,5,11,15,51*,0
CC1=C(C#N)C(=O)N(C2CCS(=O)(=O)C2)C(=O)/C1=C\c1ccco1 (stereo not given),1,79*,78*,35*,63*
COc1ccccc1OCCn1cc(/C=C(\C#N)C(=O)NCc2ccco2)c2ccccc21,3,-19,2,12,23
CC(C)(C)c1nnc2sc(SC/C(O)=C(\C#N)c3nc4ccccc4[nH]3)nn2c1=O,0,-1,60*,6,9
Cc1ccc(O)c(NC(=S)NC(=O)c2ccccc2Cl)c1,2,3,1,3,-17
CC(C)CN=c1cc(-c2ccccc2)oc2ccc(Cl)cc12,2,-16,0,17*,2
COc1cc(OC)cc(-n2nnnc2SCC(=O)N2CCCC2)c1,2,-12,5,16*,2
CCN(CC)CCOc1ccc(/C(=C(\Cl)c2ccccc2)c2ccccc2)cc1,3,3,-18,18*,8
O=C(NCc1ccccc1)c1ccc(S(=O)(=O)N2CCCc3ccccc32)cc1,1,-4,3,-1,-4
O=C1CC(=C2c3ccccc3-c3ccccc32)C(=O)N1CCN1CCN(c2cccc(Cl)c2)CC1,4,2,21,16*,16
COc1cccc2c1OCC(CN1CCN(Cc3ccccc3F)C(CCO)C1)=C2 (stereo not given),4,130*,0,-1,+
COc1ccc(NC(=O)Nc2nnc(-c3ccccc3SCc3ccccc3)s2)cc1,3,18,1,19*,10
O=[N+]([O-])c1ccc(Cl)c2c1C1C=CCC1C(c1ccccn1)N2 (stereo not given),3,0,58*,7,13
C=CCNC(=O)NC(=O)COC(=O)CNS(=O)(=O)c1ccc(F)c(F)c1F,-1,2,1,-6,-6
Cc1ccc(C(=O)C2=C(O)C(=O)N(Cc3ccco3)C2c2cccc(Br)c2)o1 (stereo not given),2,3,21,22*,0
O=C(Cc1ccccc1)NC1(O)C(=O)c2ccccc2C1=O,7,13,-22,-3,4
O=C(NCCO)Nc1ccc2nc(-c3ccco3)c(-c3ccco3)nc2c1,-2,42*,76*,47*,23
